NF-kB neuron act: compounds increasing NF-kB expression in human neuronal cells; fold change at 12.5 µM; NF-kB reporter expression; hits give high values; AID 1239; actives 1.6% (n = 190,000); in the data active = fold change above about 3.3
FLuc inhib CS: Photinus pyralis luciferase inhibition counter-screen; ATPLite firefly luciferase biochemical luminescence, 10 min; inhibition, % at 10 µM; actives 1.5% (n = 200,000);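 active = inhibition above about 50% when tested at 10 µM, limit read from the data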
Target sequence (P08659 whole entry, looked up): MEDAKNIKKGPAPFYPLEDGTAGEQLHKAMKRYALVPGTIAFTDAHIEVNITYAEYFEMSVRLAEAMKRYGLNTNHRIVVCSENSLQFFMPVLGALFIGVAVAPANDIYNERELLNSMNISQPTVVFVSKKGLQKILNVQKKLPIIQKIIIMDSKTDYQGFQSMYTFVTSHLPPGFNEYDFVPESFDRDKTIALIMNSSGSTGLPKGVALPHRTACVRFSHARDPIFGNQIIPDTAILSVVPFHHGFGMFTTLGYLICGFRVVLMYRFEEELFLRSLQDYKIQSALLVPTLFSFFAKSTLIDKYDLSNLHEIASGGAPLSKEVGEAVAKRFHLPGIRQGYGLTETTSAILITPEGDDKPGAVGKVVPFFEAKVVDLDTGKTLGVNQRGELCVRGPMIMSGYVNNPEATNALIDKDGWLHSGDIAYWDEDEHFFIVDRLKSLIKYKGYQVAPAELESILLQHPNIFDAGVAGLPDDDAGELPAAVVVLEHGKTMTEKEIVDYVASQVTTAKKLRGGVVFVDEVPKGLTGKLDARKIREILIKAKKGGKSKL
FLuc act counter: firefly luciferase counter-screen for stimulation assays; ATPlite luciferase biochemical, luminescence, 10 min; 0 = ATP-free wells, 1 = DMSO control; activation factor at 10 µM; 200,000 tested, under 10 active; AID 1027;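 active = luciferase activation factor, scaled between plate controls, of at least 2 with compound at 10 µM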
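System: luciferase plus luciferin reagent, cell-free; medium: PBS as buffer for the ATP substrate; dosing: test compounds dosed from 2 mM stocks in 100% DMSO; timing: 10 min post-reagent at room temperature; measured by: luminescence measurement of luciferase light output; evaluation: luciferase activation, seen as luminescence increase over controls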
APP 5'UTR act: activates APP 5'UTR luciferase reporter; activation, % at 2 µM; actives 1% (n = 190,000); SH-SY5Y APP 5'UTR luciferase reporter, luminescence; zero percent = DMSO vehicle wells; AID 1276;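 active = activation above a set limit, based on mean plus 3 SD of controls, cut at about 140% in these data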
STAT1 act: increases IFN-gamma driven STAT1 reporter signal. NIH 3T3 STAT1-luciferase reporter, luminescence; 100% = IFN-gamma alone, no compound. activation (% of control), % at 5.5 µM. actives 2.6% (n = 200,000). AID 932;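 active = activation above the screen-wide mean activation plus 3 SD, cut at about 130% in these data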
Of the large screens only hits and unclear results are named; the others gave an inactive call. A selection: hits, their analogues and other compounds. The true share with any hit is near 4.1%.

COc1ccc(-c2cnnc(N/N=C/c3ccc(O)c(OC)c3)n2)cc1	FLuc inhib CS 81
NNC(=O)c1ccc2ccccc2n1	none
C/C(=N\NC(=O)c1ccccc1)c1ccc(NC(=O)c2cccs2)cc1	STAT1 act 136
CC(=O)Nc1sc2c(c1C#N)CCCC2	none
Oc1ccc(N=C/C=C/c2cccc(Br)c2)cc1-c1nc2ccccc2s1	STAT1 act 144
COc1cc(NC(=O)COC(=O)Cc2ccc(-c3ccccc3)cc2)cc(OC)c1	none
Cc1ccccc1Oc1ccc(Oc2ccccc2C)nn1	STAT1 act 130.7
Nc1ccc(Oc2ccc(Br)cc2)cc1	NF-kB neuron act 3.52
CCc1cccc2c(C(=O)COC(=O)c3ccc(O)cc3)c[nH]c12	STAT1 act 131.6
CCCCN(C)CCC(=O)Nc1ccc2c(c1)CCC2	none
CCN(C(=O)CSc1nnc(-c2ccncc2)n1Cc1ccccc1)C1CCS(=O)(=O)C1 (stereo not drawn)	none
O=C(Nc1ccc(N2CCCCC2)cc1)c1ccccc1	NF-kB neuron act 5.7, FLuc inhib CS 88, APP 5'UTR act 164
Cc1cc(Cl)ccc1Oc1ncnc2onc(C)c12	none
Cc1cc(C(=O)OCC(=O)NCc2ccco2)c(C)n1-c1ccc(F)cc1	none
COc1ccc(CCNC(=O)c2cc(-c3ccco3)on2)cc1OC	NF-kB neuron act 4.49
O=C1C(=O)c2ccccc2C(O)=C1c1ccccc1F	none (no result: NF-kB neuron act, FLuc inhib CS, FLuc act counter, STAT1 act)
CC(=O)Nc1ccc(NC(=O)CN(c2cc(Cl)ccc2Cl)S(C)(=O)=O)cc1	none (no result: NF-kB neuron act)
CNC(=O)CSc1nc(SC)ns1	none
Cc1ccc(C)c(C(=O)O/N=C(\N)c2ccc(Br)cc2)c1	none
O=C(Nc1ccc2c3c(cccc13)CC2)c1ccc(Br)o1	STAT1 act 130.6
COc1ccc(C(=O)NCC(=O)OCC(=O)NCCC2=CCCCC2)cc1	none
CC(C)(C)c1ccc(-c2noc(CCC(=O)NCC3CCCO3)n2)cc1 (stereo not drawn)	FLuc inhib CS 64
Cc1ccc(OC(=O)c2sc(Cl)nc2C)cc1C	none
O=C(Oc1ccc(-c2cnc3ccccc3n2)cc1)c1cc([N+](=O)[O-])ccc1Cl	none
O=C(CSc1ccccn1)Nc1nc2ccccc2s1	none
Cc1ccc(S(=O)(=O)N2CCN(C(=O)CSc3ncc(C(F)(F)F)cc3Cl)CC2)cc1	FLuc inhib CS 58
Cc1nccc(-c2ccc3c(c2)OCO3)n1	none
Cc1nc2ccc(-c3nc4ccccc4[nH]3)cc2[nH]1	NF-kB neuron act 3.5, FLuc inhib CS 77, APP 5'UTR act 155
CCOC(=O)CN(c1ccccn1)S(=O)(=O)c1ccc(OC)cc1	none
C/C(=N\NC(=O)C(N)=O)c1ccc(NC(=O)c2cccs2)cc1	STAT1 act 137
Nc1ccc(-c2nc3ncccc3o2)c(Cl)c1	FLuc inhib CS 72.5, STAT1 act 145.0
CCn1c(C)nc2cc(C(=O)N/N=C/c3cccc(O)c3O)ccc21	FLuc inhib CS 66
CCOC(=O)N1CCC(NC(=O)c2cnc3n(c2=O)CCS3)CC1	none
CCOC(=O)C1(CC2CC2)CCN(S(=O)(=O)/C=C/c2ccccc2)CC1	none
O=C1C=C(c2ccccc2)OC(=O)C1C(=O)c1ccccc1 (stereo not drawn)	none
Cc1ccc(-n2ncc(N(C)C)c(Cl)c2=O)cc1	STAT1 act 132
Cc1cccc(-n2c(N)cc(=O)nc2SCC(=O)Nc2nnc(C)s2)c1	none
O=C(NC1=NCCS1)c1cccc(S(=O)(=O)N2CCCCC2)c1	none (no result: NF-kB neuron act)
O=C(NCc1nc2ccccc2[nH]1)c1ccc([N+](=O)[O-])cc1	none
Cc1ccc(C(=O)Oc2oc(-c3ccco3)nc2C=Nc2ccccc2)cc1	STAT1 act 139.4
COC(=O)c1cc(NC(=O)/C=C/c2ccc3c(c2)OCO3)cc(C(=O)OC)c1	none
CN=c1scc(-c2ccccc2F)n1/N=C(\C)c1cccnc1	NF-kB neuron act 6, FLuc inhib CS 73, APP 5'UTR act 186, STAT1 act 132
O=C(Nc1ccc2c(c1)OCO2)c1cnc2n(c1=O)CCS2	none
COc1ccc(/C=N/NC(=S)Nc2cccc(C(=O)O)c2)cc1	FLuc inhib CS 55.5
CCn1c(C)cc(/C=C2/SC(=S)N(CC(=O)O)C2=O)c1C	FLuc inhib CS 80.1
O=C(Nc1nnc(-c2ccccc2)s1)c1ccc(F)cc1	none
CCOC(=O)C(=O)c1c(-c2ccccc2)nc2ccccn12	none
CSc1nc2sc(-c3ccccc3)cc2c(=O)n1N	STAT1 act 138.1
Cc1ccc(C2=NC(=O)/C(=C/c3cc(O)c(O)c(Br)c3)S2)cc1	FLuc inhib CS 50
C#CCNC(=O)C1=C[C@H](c2ccc(Br)cc2)[C@@H](CCCO)[C@H](OCC)O1	none
Cc1nnc(N/N=C/c2cccc(OCc3ccc(Cl)c(Cl)c3)c2)n1N	STAT1 act 140.5
CCOc1ccc(NC(=O)Nc2cc(C)ccc2F)cc1	STAT1 act 129
Fc1cccc(-c2nnn3c2nc(Cl)c2ccccc23)c1	none
O=C(Nc1ccc2nc(-c3ccccc3)[nH]c2c1)c1ccco1	none
CN(C)C(=O)CCc1nc(-c2ccc(C(C)(C)C)cc2)no1	FLuc inhib CS 52
COc1cccc(C(=O)NCCC2=CCCCC2)c1	APP 5'UTR act 153
Nc1ccccc1C(=O)N/N=C1\C2CN3CCN(C2)CC1(c1ccccc1)C3	STAT1 act 130
CCOc1cc(/C=N/NC(=O)c2cccs2)cc([N+](=O)[O-])c1O	STAT1 act 129
O=c1c(-c2ccc3c(c2)OCCO3)coc2cc(O)cc(O)c12	NF-kB neuron act 5.8, FLuc inhib CS 62, APP 5'UTR act 145
CCCc1ccc(-c2ccc(/C=C/C(=O)O)cc2)nc1	FLuc inhib CS 86.0
O=C1CSC(=S)N1c1cccnc1	none
COC(=O)c1ccc(NC(=S)NC2c3ccccc3CC2O)cc1 (stereo not drawn)	NF-kB neuron act 4.04
O=C(NC(=S)Nc1ccc2c(c1)OCCO2)c1ccc(F)cc1Cl	STAT1 act 131
O=C(c1cccnc1Cl)N1CCOCC1	none
Brc1ccc(-c2ncc(-c3ccccc3)cn2)cc1	NF-kB neuron act 5.7, STAT1 act 139
Cc1ccccc1-n1c(C)cc(/C=C(\C#N)C(=O)NCC2CCCO2)c1C (stereo not drawn)	FLuc inhib CS 75.2, STAT1 act 149.3
COC(=O)c1cc(C(=O)c2ccc(Cl)cc2)n2c(=O)/c(=C\N(C)C)sc12	none
Cc1ccc(C(=O)Nc2nc(C)c(C)s2)o1	NF-kB neuron act 4.03, STAT1 act 131.9
O=c1[nH]c2ccccc2c2nc3ccccn3c12	FLuc inhib CS 54
c1ccc2c(COn3nnc4ccccc43)cccc2c1	NF-kB neuron act 3.4
COc1cccc2c(=O)c(C(=O)NCc3cccs3)c[nH]c12	STAT1 act 130

Screens (PubChem)
